Results: ChEMBL document CHEMBL1949570, “Quinoline- and isoquinoline-sulfonamide derivatives of LCAP as potent CNS multi-receptor-5-HT1A/5-HT2A/5-HT7 and D2/D3/D4-agents: the synthesis and pharmacological evaluation” (Bioorg Med Chem, 2012)
The source made the active and inactive calls. The rule behind the calls is not given here.

Assays:
[1] = biological target: 5-hydroxytryptamine receptor 7 (Homo sapiens, UniProt P34969); assay: Displacement of [3H]5-CT form human cloned 5HT7 receptor expressed in human HEK293 cells by liquid scintillation counter; type: cell-based
How it was run: (§1)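 Competition binding. 5-HT1A: rat hippocampus, [3H]-8-OH-DPAT. 5-HT2A: rat cortex, [3H]-ketanserin. D2: rat striatum, [3H]-spiperone. 5-HT6: human receptor stably in HEK293, [3H]-LSD. 5-HT7: human receptor stably in HEK293, [3H]-5-CT. Vacuum filtration on GF/B filters, ice-cold washes, scintillation counting.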

[2] = biological target: T1, 5-hydroxytryptamine receptor 1A (Rattus norvegicus, UniProt P19327); assay: Displacement of [3H]8-OH-DPAT from rat hippocampus 5-HT1A receptor by liquid scintillation counter; type: tissue-based; how it was run: as §1
T1 sequence (P19327 whole entry): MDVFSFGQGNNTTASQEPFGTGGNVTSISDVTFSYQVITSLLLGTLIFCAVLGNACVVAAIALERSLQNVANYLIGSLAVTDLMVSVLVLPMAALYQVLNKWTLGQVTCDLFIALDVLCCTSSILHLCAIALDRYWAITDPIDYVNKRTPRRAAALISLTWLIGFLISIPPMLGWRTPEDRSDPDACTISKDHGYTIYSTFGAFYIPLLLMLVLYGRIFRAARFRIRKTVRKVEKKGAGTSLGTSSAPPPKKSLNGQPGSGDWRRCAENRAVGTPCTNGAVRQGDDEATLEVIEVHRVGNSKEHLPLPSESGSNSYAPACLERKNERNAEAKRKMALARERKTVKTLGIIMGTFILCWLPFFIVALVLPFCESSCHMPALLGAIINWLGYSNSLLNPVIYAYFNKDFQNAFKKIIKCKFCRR

[3] = biological target: 5-hydroxytryptamine receptor 6 (Homo sapiens, UniProt P50406); assay: Displacement of [3H]-LSD from human full length cloned 5HT6 receptor expressed in human HEK293 cells by liquid scintillation counter; type: cell-based; how it was run: as §1
[4] = biological target: 5-hydroxytryptamine receptor 2A (Rattus norvegicus, UniProt P14842); assay: Displacement of [3H]Ketanserin from rat cortex 5-HT2A receptor by liquid scintillation counter; how it was run: as §1
[5] = test system: Rattus norvegicus; assay: Anxiolytic activity in Wistar rat assessed as increase in open arm entries at 1.25 mg/kg after 5 mins by plus-maze test (reference value: 26.3 +/- 2.1 %); type: functional
[6] = test system: Rattus norvegicus; assay: Anxiolytic activity in Wistar rat assessed as increase in open arm entries at 2.5 mg/kg after 5 mins by plus-maze test (reference value: 26.3 +/- 2.1 %); type: functional
[7] = test system: Rattus norvegicus; assay: Anxiolytic activity in Wistar rat assessed as increase in time spent in open arms at 5 mg/kg after 5 mins by plus-maze test (reference value: 13 +/- 2.3 %); type: functional
[8] = test system: Rattus norvegicus; assay: Anxiolytic activity in Wistar rat assessed as increase in time spent in open arms at 2.5 mg/kg after 5 mins by plus-maze test (reference value: 13 +/- 2.3 %); type: functional
[9] = test system: Rattus norvegicus; assay: Anxiolytic activity in Wistar rat assessed as increase in time spent in open arms at 1.25 mg/kg after 5 mins by plus-maze test (reference value: 13 +/- 2.3 %); type: functional
[10] = test system: Rattus norvegicus; assay: Anxiolytic activity in Wistar rat assessed as increase in open arm entries at 5 mg/kg after 5 mins by plus-maze test (reference value: 26.3 +/- 2.1 %); type: functional
[11] = Selectivity ratio of compound Ki for rat hippocampus 5-HT1A receptor to human 5HT7 receptor; type: tissue-based
How it was run: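 Ratio of Ki values from competition binding: rat hippocampus 5-HT1A with [3H]-8-OH-DPAT versus human 5-HT7 in HEK293 with [3H]-5-CT; Ki by Cheng–Prusoff from 7–9 concentrations in triplicate.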

[12] = test system: Mus musculus; assay: Antipsychotic activity in CD1 mouse assessed as reduction in spontaneous locomotor activity measuring number of crossings at 1.25 to 5 mg/kg every 5 mins for 1 hr; type: functional, organism-based
How it was run: (§2)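 Male CD-1 mice, one per cage, habituated 30 min; photobeam crossings (ambulation) then counted over 1 h, logged every 5 min. Drugs suspended in 1% aqueous Tween 80 and given ip at 10 ml/kg, 30 min before test. For hyperactivity, MK-801 (0.2 mg/kg, in distilled water) was given ip 15 min before test. 5–10 mice/dose; mean ± SEM, one-way ANOVA with Bonferroni test.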

[13] = organism: Mus musculus; assay: Antipsychotic activity in CD1 mouse assessed as inhibition of MK-801-induced hyperactivity measuring number of crossings measured every 5 mins for 1 hr; type: functional, organism-based; how it was run: as §2
[14] = test system: Mus musculus; assay: Antidepressant activity in Swiss albino mouse assessed as reduction in immobility time at 20 mg/kg measured for 4 mins by forced swim test; type: functional; parameters: scale not given: the % may be the effect or the level left
How it was run: (§3)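 Porsolt forced swim in male Swiss albino mice. Drugs ip (10 ml/kg; 1% Tween 80 suspension, imipramine in water) 30 min before. Cylinder 25 cm high, 10 cm diameter, 6 cm water at 23–25 °C, 6 min session; immobility scored over final 4 min. 5–10 mice/dose; one-way ANOVA with Bonferroni.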

[15] = test system: Mus musculus; assay: Antidepressant activity in Swiss albino mouse assessed as reduction in immobility time at 10 mg/kg measured for 4 mins by forced swim test; type: functional; parameters: scale not given: the % may be the effect or the level left; how it was run: as §3

Chain of 5-hydroxytryptamine receptor 2A (P14842 whole entry): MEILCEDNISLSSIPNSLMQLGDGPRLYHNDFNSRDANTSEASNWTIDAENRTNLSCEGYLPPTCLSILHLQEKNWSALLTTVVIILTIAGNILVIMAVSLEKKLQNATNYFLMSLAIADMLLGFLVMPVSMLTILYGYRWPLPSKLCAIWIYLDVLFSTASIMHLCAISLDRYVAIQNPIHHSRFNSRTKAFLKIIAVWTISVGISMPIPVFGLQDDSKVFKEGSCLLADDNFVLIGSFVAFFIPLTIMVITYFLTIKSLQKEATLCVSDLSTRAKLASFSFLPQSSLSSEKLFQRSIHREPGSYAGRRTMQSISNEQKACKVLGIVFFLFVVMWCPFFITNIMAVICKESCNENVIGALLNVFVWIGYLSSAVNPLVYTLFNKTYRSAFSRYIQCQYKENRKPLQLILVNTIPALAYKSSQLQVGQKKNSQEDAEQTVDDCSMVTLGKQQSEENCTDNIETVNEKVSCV
Chain of 5-hydroxytryptamine receptor 7 (P34969 whole entry): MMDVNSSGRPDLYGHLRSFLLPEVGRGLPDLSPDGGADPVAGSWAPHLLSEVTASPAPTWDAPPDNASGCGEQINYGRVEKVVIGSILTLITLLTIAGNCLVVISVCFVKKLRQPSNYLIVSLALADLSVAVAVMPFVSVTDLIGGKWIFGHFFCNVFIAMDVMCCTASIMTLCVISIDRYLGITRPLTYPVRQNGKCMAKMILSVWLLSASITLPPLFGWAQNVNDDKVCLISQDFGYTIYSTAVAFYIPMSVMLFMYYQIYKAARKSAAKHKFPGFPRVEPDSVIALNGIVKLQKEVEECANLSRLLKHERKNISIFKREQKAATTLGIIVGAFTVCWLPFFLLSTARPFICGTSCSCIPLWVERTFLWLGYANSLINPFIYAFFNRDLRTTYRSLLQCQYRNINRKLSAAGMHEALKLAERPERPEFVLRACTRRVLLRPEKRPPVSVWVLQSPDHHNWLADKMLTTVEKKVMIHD
Chain of 5-hydroxytryptamine receptor 6 (P50406 whole entry): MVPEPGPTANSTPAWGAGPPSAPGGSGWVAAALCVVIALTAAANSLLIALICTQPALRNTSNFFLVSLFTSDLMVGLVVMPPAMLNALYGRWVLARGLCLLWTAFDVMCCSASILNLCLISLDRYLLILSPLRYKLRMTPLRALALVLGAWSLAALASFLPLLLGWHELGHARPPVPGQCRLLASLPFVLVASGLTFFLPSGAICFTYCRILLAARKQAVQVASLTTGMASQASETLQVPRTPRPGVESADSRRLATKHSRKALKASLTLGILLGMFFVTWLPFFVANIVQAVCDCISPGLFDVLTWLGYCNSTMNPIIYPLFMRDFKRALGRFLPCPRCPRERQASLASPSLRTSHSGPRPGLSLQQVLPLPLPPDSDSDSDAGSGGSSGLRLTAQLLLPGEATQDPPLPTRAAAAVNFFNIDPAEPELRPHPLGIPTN

O=S(=O)(NCCCCN1CCN(c2cccc(Cl)c2)CC1)c1cccc2cccnc12
Ki [1]: 0.025 µM
Ki [2]: 0.074 µM
Ki [3]: 3.76 µM
Ki [4]: 0.152 µM

CN1C(=O)CN=C(c2ccccc2)c2cc(Cl)ccc21 [DIAZEPAM]
Activity [5]: 63.7%
Activity [6]: 46.6%
Activity [7]: 21.8%
Activity [8]: 28.5%
Activity [9]: 29.7%
Activity [10]: 35.4%

O=S(=O)(NCCCCN1CCN(c2cccc(Cl)c2)CC1)c1cccc2ccccc12
Ki [1]: 0.036 µM
Ki [2]: 0.397 µM
Ki [3]: 0.127 µM
Ki [4]: 0.268 µM
Ratio Ki [11]: 10

CN1CCN(C2=Nc3cc(Cl)ccc3Nc3ccccc32)CC1
Activity [12]: Active
inhibition [13]: Dose-dependent effect

O=S(=O)(NCCCN1CCN(c2ccc(Cl)cc2)CC1)c1cncc2ccccc12
Ki [2]: 0.888 µM

O=S(=O)(c1cnc2ccccc2c1)N1CCC(CN2CCN(c3ccc(Cl)cc3)CC2)CC1
Ki [2]: 0.462 µM
Ki [4]: 6 µM

O=S(=O)(NCCCN1CCN(c2cccc(Cl)c2)CC1)c1cnc2ccccc2c1
Ki [4]: 0.206 µM

O=S(=O)(NCCCCN1CCN(c2cccc(Cl)c2)CC1)c1ccc2ncccc2c1
Ki [4]: 0.042 µM

O=S(=O)(NCCCCN1CCN(c2ccc(Cl)cc2)CC1)c1ccc2ncccc2c1
Ki [2]: 2.03 µM
Ki [4]: 0.044 µM

CN(C)CCCN1c2ccccc2CCc2ccccc21.Cl [IMIPRAMINE HYDROCHLORIDE]
Activity [14]: 52%
Activity [15]: 26.5%
